Reference: ChEMBL document CHEMBL4138092, “Antibacterial activity and mechanism of action of the benzazole acrylonitrile-based compounds: In vitro, spectroscopic, and docking studies” (2017)
Converted amounts (≈) assume the structure as drawn. The source made the active and inactive calls. The rule behind the calls is not given here.

Columns and labels:
Bacillus spizizenii [1] = test: Antibacterial activity against Bacillus subtilis ATCC 6633 after 24 to 48 hrs by agar well diffusion method; format: functional
Procedure, shortened: (§1)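 Mueller Hinton agar plates spread with bacteria (10⁶ cells/ml). Wells were filled with 50 µl of compound and incubated at 37 °C for 24–48 h. The inhibition zone diameter (mm) was measured with a transparent scale. Amoxicillin 5.0 mg/ml at 50 µl/well served as the positive control.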

Escherichia coli [2] = test: Antibacterial activity against Escherichia coli ATCC 25922 after 24 hrs by agar well diffusion method; format: functional; settings: ATCC 25922, 24 h
Pseudomonas aeruginosa [3] = test: Antibacterial activity against Pseudomonas aeruginosa ATCC 27853 after 24 hrs by agar well diffusion method; format: functional; settings: ATCC 27853, 24 h
Staphylococcus aureus [4] = test: Antibacterial activity against Staphylococcus aureus ATCC 25923 after 24 hrs by agar well diffusion method; format: functional; settings: ATCC 25923, 24 h
Bacillus spizizenii [5] = test: Antibacterial activity against Bacillus subtilis ATCC 6633 after 24 hrs by agar well diffusion method; format: functional; settings: ATCC 6633, 24 h
Escherichia coli [6] = test: Antibacterial activity against Escherichia coli ATCC 25922 after 24 to 48 hrs by agar well diffusion method; format: functional; procedure, shortened: as §1
Pseudomonas aeruginosa [7] = test: Antibacterial activity against Pseudomonas aeruginosa ATCC 27853 after 24 to 48 hrs by agar well diffusion method; format: functional; procedure, shortened: as §1
Staphylococcus aureus [8] = test: Antibacterial activity against Staphylococcus aureus ATCC 25923 after 24 to 48 hrs by agar well diffusion method; format: functional; procedure, shortened: as §1
[9] = molecular target: Beta-lactamase (Escherichia coli) (UniProt Q53TY8); test: Binding affinity to Escherichia coli beta-lactamase in phosphate buffer at pH 7.4 at 6 10^-5M after 3 mins by UV-vis spectroscopic analysis
Procedure, shortened: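 Compound at 6 × 10^-5 M in 0.01 M phosphate buffer pH 7.4 was titrated with 10 µl aliquots of 1 × 10^-6 M β-lactamase. Absorbance spectra were recorded at 200–700 nm after 3 min equilibration per addition, continuing until no further change (saturation).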

[10] = molecular target: Beta-lactamase (Escherichia coli) (UniProt Q53TY8); test: Binding affinity to Escherichia coli beta-lactamase in phosphate buffer at pH 7.4 at 6 10^-5M after 3 mins by fluorescence titration analysis
Procedure, shortened: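 Fixed compound concentration in phosphate buffer pH 7.4, titrated with 10 µl additions of 1 × 10^-6 M β-lactamase. Excitation was 280 or 290 nm depending on compound, with emission scanned 300–600 nm and slits 5–10 nm. Readings followed 3 min equilibration per addition in a 1 cm quartz cell, continuing to saturation.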

[11] = molecular target: Beta-lactamase (Escherichia coli) (UniProt Q53TY8); test: Binding affinity to Escherichia coli beta-lactamase in phosphate buffer at pH 7.4 at 6 10^-5M by CD spectral analysis
Procedure, shortened: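 Successive additions of compound (6 × 10^-5 M) were made to 1.0 mL β-lactamase in phosphate buffer pH 7.4. CD spectra were recorded at 25 °C over 200–700 nm, scan speed 50 nm/min, bandwidth 1 nm.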

Escherichia coli [12] = test: Induction of morphological changes in Escherichia coli ATCC 25922 assessed as cell damage at 0.2 ppm after 2 hrs by uranyl acetate staining based transmission electron microscopic analysis; format: functional, organism-based
Procedure, shortened: (§2)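 E. coli was exposed for 2 h, alongside untreated controls processed identically. Pellets were fixed in Karnovsky's fixative (2% paraformaldehyde, 2.5% glutaraldehyde) for 3–4 h at 25 °C, then washed in 0.1 M phosphate pH 7.2. Cells were adsorbed onto formvar-carbon copper grids and stained 5 min in […] aqueous uranyl acetate. Grids were imaged by TEM at 80 kV.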

Escherichia coli [13] = test: Induction of morphological changes in Escherichia coli ATCC 25922 assessed as cell crack at 0.2 ppm after 2 hrs by uranyl acetate staining based transmission electron microscopic analysis; format: functional, organism-based; procedure, shortened: as §2
Escherichia coli [14] = test: Induction of morphological changes in Escherichia coli ATCC 25922 assessed as cell rupture at 0.2 ppm after 2 hrs by uranyl acetate staining based transmission electron microscopic analysis; format: functional, organism-based; procedure, shortened: as §2
[15] = tested on: Bifidobacterium longum subsp. infantis; test: Inhibition of beta-lactamase in Bifidobacterium infantis assessed as potentiation of amoxicillin induced antibacterial activity at 10 to 100% amoxicillin to compound dilution after 24 hrs by agar well diffusion method
Procedure, shortened: (§3)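 Amoxicillin (1.0 µg/ml) was combined with test compound and diluted to 100, 80, 60, 40, 10 and 5%. The mixtures were serially diluted in sterile water, and 100 µl was added to 900 µl nutrient broth. Tubes were inoculated with 10 µl of 10⁵ cells/ml and held 24 h at 37±1 °C. Growth/no growth was scored visually. Controls were bacteria in broth alone and sterile broth alone.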

[16] = tested on: Bifidobacterium longum subsp. infantis; test: Inhibition of beta-lactamase in Bifidobacterium infantis assessed as potentiation of amoxicillin induced antibacterial activity at 5% amoxicillin to compound dilution after 24 hrs by agar well diffusion method; procedure, shortened: as §3
[17] = tested on: Escherichia coli ATCC 25922; test: Inhibition of beta-lactamase in Escherichia coli ATCC 25922 assessed as potentiation of amoxicillin induced antibacterial activity at 10 to 100% amoxicillin to compound dilution after 24 hrs by agar well diffusion method; procedure, shortened: as §3
[18] = tested on: Escherichia coli ATCC 25922; test: Inhibition of beta-lactamase in Escherichia coli ATCC 25922 assessed as potentiation of amoxicillin induced antibacterial activity at 5% amoxicillin to compound dilution after 24 hrs by agar well diffusion method; procedure, shortened: as §3
[19] = molecular target: Beta-lactamase (Staphylococcus aureus) (UniProt P00807); test: Inhibition of beta-lactamase in Staphylococcus aureus ATCC 25923 assessed as potentiation of amoxicillin induced antibacterial activity at 10 to 100% amoxicillin to compound dilution after 24 hrs by agar well diffusion method; procedure, shortened: as §3
[20] = molecular target: Beta-lactamase (Staphylococcus aureus) (UniProt P00807); test: Inhibition of beta-lactamase in Staphylococcus aureus ATCC 25923 assessed as potentiation of amoxicillin induced antibacterial activity at 5% amoxicillin to compound dilution after 24 hrs by agar well diffusion method; procedure, shortened: as §3
[21] = molecular target: Beta-lactamase (Pseudomonas aeruginosa) (UniProt Q79MP6); test: Inhibition of beta-lactamase in Pseudomonas aeruginosa ATCC 27853 assessed as potentiation of amoxicillin induced antibacterial activity at 10 to 100% amoxicillin to compound dilution after 24 hrs by agar well diffusion method; procedure, shortened: as §3
[22] = molecular target: Beta-lactamase (Pseudomonas aeruginosa) (UniProt Q8RL90); test: Inhibition of beta-lactamase in Pseudomonas aeruginosa ATCC 27853 assessed as potentiation of amoxicillin induced antibacterial activity at 5% amoxicillin to compound dilution after 24 hrs by agar well diffusion method; procedure, shortened: as §3
Bifidobacterium longum = test: Antibacterial activity against Bifidobacterium infantis after 24 hrs by agar well diffusion method; format: functional, Bifidobacterium longum subsp. infantis
[23] = tested on: Bifidobacterium longum subsp. infantis; test: Inhibition of beta-lactamase in Bifidobacterium infantis assessed as potentiation of amoxicillin induced antibacterial activity by measuring amoxicillin MIC after 24 hrs by agar well diffusion method (reference value: 1.5 ug/ml); procedure, shortened: as §3
[24] = tested on: Escherichia coli ATCC 25922; test: Inhibition of beta-lactamase in Escherichia coli ATCC 25922 assessed as potentiation of amoxicillin induced antibacterial activity by measuring amoxicillin MIC after 24 hrs by agar well diffusion method (reference value: 1.5 ug/ml); procedure, shortened: as §3
[25] = molecular target: Beta-lactamase (Staphylococcus aureus) (UniProt P00807); test: Inhibition of beta-lactamase in Staphylococcus aureus ATCC 25923 assessed as potentiation of amoxicillin induced antibacterial activity by measuring amoxicillin MIC after 24 hrs by agar well diffusion method (reference value: 1.5 ug/ml); procedure, shortened: as §3
[26] = molecular target: Beta-lactamase (Pseudomonas aeruginosa) (UniProt Q79MP6); test: Inhibition of beta-lactamase in Pseudomonas aeruginosa ATCC 27853 assessed as potentiation of amoxicillin induced antibacterial activity by measuring amoxicillin MIC after 24 hrs by agar well diffusion method (reference value: 1 ug/ml); procedure, shortened: as §3
[27] = tested on: Bifidobacterium longum subsp. infantis; test: Inhibition of beta-lactamase in Bifidobacterium infantis assessed as potentiation of amoxicillin induced antibacterial activity after 24 hrs by agar well diffusion method; procedure, shortened: as §3
[28] = tested on: Escherichia coli ATCC 25922; test: Inhibition of beta-lactamase in Escherichia coli ATCC 25922 assessed as potentiation of amoxicillin induced antibacterial activity after 24 hrs by agar well diffusion method; procedure, shortened: as §3
[29] = molecular target: Beta-lactamase (Staphylococcus aureus) (UniProt P00807); test: Inhibition of beta-lactamase in Staphylococcus aureus ATCC 25923 assessed as potentiation of amoxicillin induced antibacterial activity after 24 hrs by agar well diffusion method; procedure, shortened: as §3
[30] = molecular target: Beta-lactamase (Pseudomonas aeruginosa) (UniProt Q8RL90); test: Inhibition of beta-lactamase in Pseudomonas aeruginosa ATCC 27853 assessed as potentiation of amoxicillin induced antibacterial activity after 24 hrs by agar well diffusion method; procedure, shortened: as §3
[31] = molecular target: Beta-lactamase (Escherichia coli) (UniProt Q53TY8); test: Binding affinity to Escherichia coli beta-lactamase assessed as chemical shift in phosphate buffer at pH 7.4 after 60 mins by NMR analysis

| SMILES | inhibition zone (IZ) (Bacillus spizizenii [1]) | MIC (Escherichia coli [2]) | MIC (Pseudomonas aeruginosa [3]) | MIC (Staphylococcus aureus [4]) | MIC (Bacillus spizizenii [5]) | inhibition zone (IZ) (Escherichia coli [6]) | inhibition zone (IZ) (Pseudomonas aeruginosa [7]) | inhibition zone (IZ) (Staphylococcus aureus [8]) | Activity [9] | Activity [10] | Activity [11] | inhibition [15] | inhibition [16] | inhibition [17] | inhibition [18] | inhibition [19] | inhibition [20] | inhibition [21] | inhibition [22] | MIC (Bifidobacterium longum) | other results |
| --- | --- | --- | --- | --- | --- | --- | --- | --- | --- | --- | --- | --- | --- | --- | --- | --- | --- | --- | --- | --- | --- |
| N#C/C(=C\c1cnc(N)nc1N)c1nc2ccccc2s1 | 40 mm | 1 mg/L (≈ 3.4 µM) | 1 mg/L (≈ 3.4 µM) | 8 mg/L (≈ 27.2 µM) | 8 mg/L (≈ 27.2 µM) | 47 mm | 28 mm | 32 mm | Active | Active | Active | Active | inactive | Active | inactive | Active | inactive | Active | inactive | 1 mg/L (≈ 3.4 µM) | Activity (Escherichia coli [12]): Active; Activity (Escherichia coli [13]): Active; Activity (Escherichia coli [14]): Active; MIC [23]: 0.1 mg/L; MIC [24]: 0.1 mg/L; MIC [25]: 0.8 mg/L; MIC [26]: 0.8 mg/L; fractional inhibitory concentration index (FICI) [27]: 0.2; fractional inhibitory concentration index (FICI) [28]: 0.2; fractional inhibitory concentration index (FICI) [29]: 0.2; fractional inhibitory concentration index (FICI) [30]: 0.2 |
| N#C/C(=C\c1cnc(Nc2ccc(Cl)cc2)nc1)c1nc2ccccc2[nH]1 | 40 mm | 9 mg/L (≈ 24.1 µM) | 9 mg/L (≈ 24.1 µM) | 9 mg/L (≈ 24.1 µM) | 13 mg/L (≈ 34.9 µM) | 40 mm | 28 mm | 32 mm | Active | Active | Active | Active | inactive | Active | inactive | Active | inactive | Active | inactive | 9 mg/L (≈ 24.1 µM) | Activity [31]: Active; MIC [23]: 0.9 mg/L; MIC [24]: 0.9 mg/L; MIC [25]: 0.9 mg/L; MIC [26]: 1.3 mg/L; fractional inhibitory concentration index (FICI) [27]: 0.2; fractional inhibitory concentration index (FICI) [28]: 0.2; fractional inhibitory concentration index (FICI) [29]: 0.2; fractional inhibitory concentration index (FICI) [30]: 0.2 |
| N#C/C(=C\c1cnc(NCc2ccccc2)nc1)c1nc2ccccc2s1 | 39 mm | 18.3 mg/L (≈ 49.5 µM) | 18.3 mg/L (≈ 49.5 µM) | 18.3 mg/L (≈ 49.5 µM) | 18.3 mg/L (≈ 49.5 µM) | 50 mm | 35 mm | 35 mm | – | – | – | – | – | – | – | – | – | – | – | – | – |
| CN(C)c1ncc(/C=C(\C#N)c2nc3ccccc3[nH]2)cn1 | 39 mm | 14.3 mg/L (≈ 49.3 µM) | 11.1 mg/L (≈ 38.2 µM) | 11.1 mg/L (≈ 38.2 µM) | 20 mg/L (≈ 68.9 µM) | 50 mm | 30 mm | 30 mm | – | – | – | – | – | – | – | – | – | – | – | – | – |
| CC1(C)S[C@@H]2[C@H](NC(=O)[C@H](N)c3ccc(O)cc3)C(=O)N2[C@H]1C(=O)O [AMOXICILLIN] | 14 mm | 1.5 mg/L (≈ 4.1 µM) | 1 mg/L (≈ 2.74 µM) | 1.5 mg/L (≈ 4.1 µM) | 1.5 mg/L (≈ 4.1 µM) | 21 mm | 24 mm | 25 mm | – | – | – | – | – | – | – | – | – | – | – | 1.5 mg/L (≈ 4.1 µM) | – |
